Measurements reported in ChEMBL document CHEMBL2331285, “Optimization of 3,5-dimethylisoxazole derivatives as potent bromodomain ligands” (J Med Chem, 2013).
Active and inactive are the calls of the source. The calls are words filed in the database; no cut-off is given here.

Columns and labels:
[1] = molecular target: Bromodomain-containing protein 4 (Homo sapiens, UniProt O60885); experiment: Binding affinity to human BRD4 bromodomain 1 using H4Ac4 peptide by amplified luminescent proximity homogeneous assay
A549 = experiment: Cytotoxicity against human A549 cells after 72 hrs by MTS assay; format: functional, cell-based; conditions: A549, 72 h
HeLa = experiment: Cytotoxicity against human HeLa cells after 24 hrs by WST-1 assay; format: functional, cell-based
U2OS = experiment: Cytotoxicity against human U2OS cells after 24 hrs by WST-1 assay; format: functional, cell-based
NCI-H1975 [2] = experiment: Cytotoxicity against human NCI-H1975 cells after 72 hrs by MTS assay; format: functional, cell-based; conditions: NCI-H1975, 72 h
NCI-H1975 [3] = experiment: Cytotoxicity against human NCI-H1975 cells after 10 to 14 days by crystal violet staining based clonogenic survival assay; format: functional, cell-based
CREB-binding protein = CREB-binding protein (Homo sapiens, UniProt Q92793); experiment: Binding affinity to CREBBP bromodomain (unknown origin) using H3K56Ac peptide by amplified luminescent proximity homogeneous assay
Homo sapiens = species on record: Homo sapiens; experiment: Selectivity ratio of IC50 for CREBBP bromodomain to IC50 for human BRD4 bromodomain 1 (unknown origin)
Method in brief: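 IC50 ratio, both values from AlphaScreen peptide displacement (protein and peptide 50 nM each, duplicates, sigmoidal fit). BRD4(1) used biotinylated tetra-acetylated H4 peptide (SGRGK(Ac)GGK(Ac)GLGK(Ac)GGAK(Ac)RHRK-biotin); CREBBP used biotinylated H3K56Ac peptide.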

MV4-11 = experiment: Cytotoxicity against human MV4-11 cells after 72 hrs by MTS assay; format: functional, cell-based; conditions: MV4-11, 72 h

Chain of CREB-binding protein (Q92793 whole entry): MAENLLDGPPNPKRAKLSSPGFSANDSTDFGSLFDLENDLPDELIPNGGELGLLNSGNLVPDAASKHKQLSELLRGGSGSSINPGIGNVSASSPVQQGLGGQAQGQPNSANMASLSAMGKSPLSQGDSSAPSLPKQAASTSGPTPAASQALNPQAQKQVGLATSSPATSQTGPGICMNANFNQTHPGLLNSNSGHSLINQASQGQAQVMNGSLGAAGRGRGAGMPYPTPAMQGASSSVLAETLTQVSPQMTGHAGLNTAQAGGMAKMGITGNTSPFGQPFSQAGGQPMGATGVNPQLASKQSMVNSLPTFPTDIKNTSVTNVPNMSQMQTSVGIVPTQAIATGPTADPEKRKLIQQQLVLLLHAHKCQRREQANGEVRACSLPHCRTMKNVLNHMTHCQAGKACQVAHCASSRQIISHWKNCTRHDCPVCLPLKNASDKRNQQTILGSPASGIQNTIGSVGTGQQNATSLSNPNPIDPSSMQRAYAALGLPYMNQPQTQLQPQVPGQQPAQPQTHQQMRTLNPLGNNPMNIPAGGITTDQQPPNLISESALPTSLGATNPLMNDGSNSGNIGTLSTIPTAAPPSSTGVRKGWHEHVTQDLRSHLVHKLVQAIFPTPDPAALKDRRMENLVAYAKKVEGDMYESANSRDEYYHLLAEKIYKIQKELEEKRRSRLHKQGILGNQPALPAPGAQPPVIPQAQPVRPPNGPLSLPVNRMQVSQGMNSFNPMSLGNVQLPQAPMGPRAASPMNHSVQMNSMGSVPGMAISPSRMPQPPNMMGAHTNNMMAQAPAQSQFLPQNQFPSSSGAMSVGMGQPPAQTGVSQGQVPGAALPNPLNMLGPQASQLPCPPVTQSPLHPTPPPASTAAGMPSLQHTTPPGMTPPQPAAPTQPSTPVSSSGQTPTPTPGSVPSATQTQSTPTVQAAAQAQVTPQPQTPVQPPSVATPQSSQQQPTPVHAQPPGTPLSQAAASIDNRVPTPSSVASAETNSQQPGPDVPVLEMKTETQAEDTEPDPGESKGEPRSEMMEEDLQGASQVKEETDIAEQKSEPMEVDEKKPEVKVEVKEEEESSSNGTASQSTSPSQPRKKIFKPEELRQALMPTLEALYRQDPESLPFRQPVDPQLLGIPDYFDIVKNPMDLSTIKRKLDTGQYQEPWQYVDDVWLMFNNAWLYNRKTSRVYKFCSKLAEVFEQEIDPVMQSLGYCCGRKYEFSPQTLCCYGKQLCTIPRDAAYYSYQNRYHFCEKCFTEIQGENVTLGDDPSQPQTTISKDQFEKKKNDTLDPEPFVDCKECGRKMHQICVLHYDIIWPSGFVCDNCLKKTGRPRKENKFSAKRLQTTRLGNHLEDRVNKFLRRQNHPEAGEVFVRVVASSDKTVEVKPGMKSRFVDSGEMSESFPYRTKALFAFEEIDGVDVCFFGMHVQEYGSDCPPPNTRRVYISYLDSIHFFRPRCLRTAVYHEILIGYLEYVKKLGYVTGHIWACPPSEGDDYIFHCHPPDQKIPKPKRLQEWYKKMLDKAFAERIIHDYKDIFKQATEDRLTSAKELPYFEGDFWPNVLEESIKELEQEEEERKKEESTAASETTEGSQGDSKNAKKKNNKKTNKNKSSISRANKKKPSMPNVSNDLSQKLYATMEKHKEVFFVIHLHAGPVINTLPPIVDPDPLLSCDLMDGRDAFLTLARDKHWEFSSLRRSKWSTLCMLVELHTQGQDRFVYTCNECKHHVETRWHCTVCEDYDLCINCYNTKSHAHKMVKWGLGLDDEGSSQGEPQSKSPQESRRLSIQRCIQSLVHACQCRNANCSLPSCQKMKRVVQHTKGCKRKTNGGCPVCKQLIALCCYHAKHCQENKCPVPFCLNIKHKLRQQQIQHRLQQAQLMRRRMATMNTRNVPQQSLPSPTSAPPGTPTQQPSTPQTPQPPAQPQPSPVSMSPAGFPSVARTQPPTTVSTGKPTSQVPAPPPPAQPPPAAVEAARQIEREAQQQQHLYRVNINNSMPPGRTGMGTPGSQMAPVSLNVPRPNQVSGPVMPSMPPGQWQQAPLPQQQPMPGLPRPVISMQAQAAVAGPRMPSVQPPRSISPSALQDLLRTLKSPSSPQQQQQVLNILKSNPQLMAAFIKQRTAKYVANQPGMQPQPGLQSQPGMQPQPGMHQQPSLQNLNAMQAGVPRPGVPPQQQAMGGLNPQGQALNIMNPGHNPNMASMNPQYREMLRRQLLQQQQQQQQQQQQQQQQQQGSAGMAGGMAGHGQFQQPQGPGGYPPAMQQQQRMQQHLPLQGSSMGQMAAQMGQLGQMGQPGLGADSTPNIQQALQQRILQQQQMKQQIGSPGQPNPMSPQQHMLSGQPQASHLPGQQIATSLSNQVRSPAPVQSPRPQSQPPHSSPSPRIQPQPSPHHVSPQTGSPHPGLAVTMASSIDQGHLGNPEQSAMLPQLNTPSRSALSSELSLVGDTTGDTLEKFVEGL

Cc1noc(C)c1-c1cc(O)cc(C(=O)c2ccccc2)c1
IC50 [1]: 544 nM

Cc1noc(C)c1-c1cc(O)cc(C(O)c2ccccc2)c1 (racemic)
IC50 (A549): > 10000 nM
IC50 (HeLa): > 100000 nM
IC50 (U2OS): > 100000 nM
IC50 (NCI-H1975 [2]): > 10000 nM
Activity (NCI-H1975 [3]): Active

CCOc1cc(-c2c(C)noc2C)cc(C(O)c2ccccc2)c1 (stereo not given)
IC50 (CREB-binding protein): 4100 nM
IC50 [1]: 640 nM
Ratio IC50 (Homo sapiens): 6

COCCOc1cc(-c2c(C)noc2C)cc(C(O)c2ccccc2)c1 (stereo not given)
IC50 (CREB-binding protein): 2070 nM
IC50 [1]: 1380 nM

Cc1sc2c(c1C)C(c1ccc(Cl)cc1)=N[C@@H](CC(=O)OC(C)(C)C)c1nnc(C)n1-2
IC50 (MV4-11): 242 nM
IC50 (HeLa): > 100000 nM
IC50 (U2OS): > 100000 nM

COc1cc(-c2c(C)noc2C)cc(C(O)c2ccccc2)c1 (stereo not given)
IC50 (CREB-binding protein): 3960 nM
IC50 [1]: 1360 nM

CCOc1cc(-c2c(C)noc2C)cc(C(C)O)c1 (stereo not given)
Ratio IC50 (Homo sapiens): 6

Cc1noc(C)c1-c1cc(OCCO)cc(C(O)c2ccccc2)c1 (stereo not given)
IC50 (CREB-binding protein): 2810 nM
IC50 [1]: 1170 nM

CC(=O)Oc1cc(-c2c(C)noc2C)cc(C(O)c2ccccc2)c1 (racemic)
IC50 (CREB-binding protein): 2480 nM
IC50 (A549): > 10000 nM
IC50 (HeLa): > 100000 nM
IC50 (U2OS): > 100000 nM
IC50 (NCI-H1975 [2]): > 10000 nM
Activity (NCI-H1975 [3]): Active
